The target in data set [1] is T1, MAO-A (amine oxidase [flavin-containing] A) (Homo sapiens, UniProt P21397).
T1 sequence (P21397 whole entry): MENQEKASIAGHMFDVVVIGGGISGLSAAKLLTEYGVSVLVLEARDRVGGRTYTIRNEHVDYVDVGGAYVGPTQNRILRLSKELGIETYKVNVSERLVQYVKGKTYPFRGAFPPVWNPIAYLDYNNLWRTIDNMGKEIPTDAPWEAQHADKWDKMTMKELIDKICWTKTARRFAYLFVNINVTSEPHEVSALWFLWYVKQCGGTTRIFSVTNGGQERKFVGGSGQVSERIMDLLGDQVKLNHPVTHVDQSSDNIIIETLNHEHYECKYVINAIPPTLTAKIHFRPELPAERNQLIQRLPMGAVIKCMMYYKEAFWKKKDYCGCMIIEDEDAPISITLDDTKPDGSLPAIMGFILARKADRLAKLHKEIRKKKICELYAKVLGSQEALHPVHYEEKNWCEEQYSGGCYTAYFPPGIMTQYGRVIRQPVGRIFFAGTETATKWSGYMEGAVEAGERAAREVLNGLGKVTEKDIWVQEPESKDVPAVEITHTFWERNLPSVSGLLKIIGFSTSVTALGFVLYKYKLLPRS
Put plainly: Inhibition of human MAOA at 100 uM incubated for 15 mins using p-tyramine substrate by Amplex red reagent based fluorescence assay. The settings on record: human MAOA enzyme, probe p-tyramine. In a few lines:
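hMAO-A was tested at a single concentration of 100 μM, with iproniazid as reference inhibitor.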

In data set [2] the target is T2, Amine oxidase [flavin-containing] B (Homo sapiens, UniProt P27338).
T2 sequence (P27338 whole entry): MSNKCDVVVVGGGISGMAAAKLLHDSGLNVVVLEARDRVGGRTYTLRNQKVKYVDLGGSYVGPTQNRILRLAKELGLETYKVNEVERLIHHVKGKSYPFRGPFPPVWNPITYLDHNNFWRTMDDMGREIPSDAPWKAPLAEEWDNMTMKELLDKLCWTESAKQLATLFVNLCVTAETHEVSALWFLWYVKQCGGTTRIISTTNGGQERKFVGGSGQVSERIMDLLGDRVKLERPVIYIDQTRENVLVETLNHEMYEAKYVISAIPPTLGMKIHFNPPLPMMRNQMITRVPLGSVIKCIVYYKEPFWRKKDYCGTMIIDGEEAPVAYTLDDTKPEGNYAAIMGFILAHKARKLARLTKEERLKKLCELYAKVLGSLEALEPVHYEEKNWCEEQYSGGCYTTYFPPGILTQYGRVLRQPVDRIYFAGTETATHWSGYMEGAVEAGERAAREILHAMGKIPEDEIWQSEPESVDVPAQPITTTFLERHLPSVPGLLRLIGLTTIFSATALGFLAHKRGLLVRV
Nature of the data set: Inhibition of human MAOB incubated for 15 mins using p-tyramine substrate by Amplex red reagent based fluorescence assay.

The species entered for a further data set is Homo sapiens. Nature of the data set: Selectivity index, ratio of IC50 for human MAOA to IC50 for human MAOB. The procedure, abridged: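 Selectivity index was computed as IC50 (MAO-A)/IC50 (MAO-B), each IC50 being the mean of three experiments.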
Data set [3] deals with T3, Amine oxidase [flavin-containing] A (Homo sapiens, UniProt P21397).
T3 sequence (P21397 whole entry): T1 sequence (P21397 whole entry)
Put plainly: Inhibition of human MAOA incubated for 15 mins using p-tyramine substrate by Amplex red reagent based fluorescence assay. The procedure, abridged: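 IC50 against hMAO-A is reported as mean ± SEM of three experiments, with iproniazid as reference.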

For data set [4], the target named is T2, Amine oxidase [flavin-containing] B. Put plainly: Reversible inhibition of human MAOB at 2 fold enzymatic IC50 level pre-incubated for 0 to 60 mins using p-tyramine substrate and measured after 15 mins by Amplex red reagent based fluorescence assay. The settings on record: 0.25 h.
Data set [5] shares this target. Put plainly: Reversible inhibition of human MAOB at 2 fold enzymatic IC50 level pre-incubated for 0 mins using p-tyramine substrate and measured after 15 mins by Amplex red reagent based fluorescence assay. The settings on record: 0.25 h.
For data set [6] the target is unchanged. Nature of the data set: Reversible inhibition of human MAOB at 2 fold enzymatic IC50 level pre-incubated for 15 mins using p-tyramine substrate and measured after 15 mins by Amplex red reagent based fluorescence assay. The following applies: 0.25 h.
Data set [7] has the same target. Put plainly: Reversible inhibition of human MAOB at 2 fold enzymatic IC50 level pre-incubated for 30 mins using p-tyramine substrate and measured after 15 mins by Amplex red reagent based fluorescence assay. The settings on record: 0.25 h.
The target is the same in data set [8]. Put plainly: Reversible inhibition of human MAOB at 2 fold enzymatic IC50 level pre-incubated for 60 mins using p-tyramine substrate and measured after 15 mins by Amplex red reagent based fluorescence assay. The following applies: 0.25 h.
Another data set concerns SH-SY5Y. Nature of the data set: Cytotoxicity in human SH-SY5Y cells assessed as reduction in cell viability at 3 to 50 uM incubated for 48 hrs by MTT assay. In kind it is cell-based. In a few lines:
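SH-SY5Y cells were exposed to various concentrations of test compound for 48 h, then viability was read by MTT assay. Results are expressed as percentage of control cells, mean ± SD of three independent experiments.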

Data set [9] deals with T2, Amine oxidase [flavin-containing] B. Put plainly: Competitive inhibition of human MAOB at 0.095 to 0.38 uM using 50 to 500 uM p-tyramine substrate by Amplex red reagent dependent fluorescence assay based Lineweaver-Burk plot analysis. In a few lines: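 Kinetics were run as Michaelis-Menten experiments. Rates were measured at five p-tyramine concentrations (50-500 μM), with four inhibitor concentrations (0, 0.095, 0.19 and 0.38 μM). Inhibition type was assigned from overlaid double-reciprocal Lineweaver-Burk plots.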

In [1], `COc1cccc(OCc2cccc(Br)c2)c1` registered an inhibition at 0.25 h, 100 µM of 22%. This molecule displayed an IC50 in [2] of 19.3 µM. Besides, the Ratio IC50 in the data set listed under Homo sapiens was above 5.2.
For `Fc1ccc(COc2cccc(Br)c2)cc1` the same measures were 31%, 0.58 µM and above 172.
For `Brc1cccc(COc2cccc(Br)c2)c1` the same measures were 27%, 0.76 µM and above 132.
As for `O=Cc1cccc(OCc2cccc(Br)c2)c1`, the IC50 in data set [3] was determined as 28.2 µM; in data set [2], 0.53 µM. Moreover, the Ratio IC50 in the data set filed under Homo sapiens was 53.2.
Regarding `O=Cc1cccc(OCc2ccc(Br)cc2)c1`, the IC50 in data set [3] is 27.9 µM; in data set [2], 0.19 µM. Moreover, the “inhibition (INH)” value is “Active” in data set [4]; 46.4% in data set [5]; 45.8% in data set [6]; 49.9% in [7]; 49.5% in data set [8]. Also, in the data set with SH-SY5Y, the Activity result is “Non-Toxic”.
In the case of `COc1cccc(OCc2ccc(C)cc2)c1`, the inhibition at 0.25 h, 100 µM in data set [1] was determined as 26%. The same molecule returned an IC50 in data set [2] of 14.6 µM. The Ratio IC50 in the data set filed under Homo sapiens was above 6.8.
On the same counts, the results for `COc1cccc(OCc2cccc(C)c2)c1` are 23%, 10.9 µM and above 9.2.
For `COc1cccc(OCc2ccc(F)cc2)c1` the same measures were 22%, 15.6 µM and above 6.4.
On the same counts, the results for `Brc1cccc(OCc2ccccc2)c1` are 23%, 2.73 µM and above 36.6.
On to `Brc1ccc(COc2cccc(Br)c2)cc1`, for which, in [1], the inhibition at 0.25 h, 100 µM came out at 30%. In [2], half-maximal inhibition (IC50) required 0.35 µM. For the same molecule, the “inhibition (INH)” value is “Active” in data set [4]; 44.8% in data set [5]; 44.9% in data set [6]; 48.6% in data set [7]; 49.2% in data set [8]; “Active” in data set [9]. Further, the Activity entry in the data set with SH-SY5Y was “Non-Toxic”.
Take `O=Cc1cccc(OCc2cccc(F)c2)c1`: the IC50 is 64.2 µM in [3] and 1.21 µM in data set [2]. In addition, in the data set listed under Homo sapiens, the Ratio IC50 came out at 53.1.
On the same counts, the results for `O=Cc1cccc(OCc2ccc(F)cc2)c1` are 42.5 µM, 0.93 µM and 45.7.
On to `COc1cccc(OCc2ccccc2)c1`, for which the inhibition at 0.25 h, 100 µM in data set [1] turned out to be 25%. Further, 15.8 µM corresponded to half-maximal inhibition in data set [2] (IC50). The Ratio IC50 in the data set filed under Homo sapiens is above 6.3.
As for `O=Cc1cccc(OCc2ccccc2)c1`, the IC50 in data set [3] came to 45.6 µM; in [2], 1.96 µM. The Ratio IC50 in the data set filed under Homo sapiens was 23.3.
In turn, `Cc1ccc(COc2cccc(Br)c2)cc1` registered an inhibition at 0.25 h, 100 µM in [1] of 24%. The molecule further yielded an IC50 in [2] of 1.53 µM. For the same molecule, the Ratio IC50 in the data set listed under Homo sapiens was above 65.4.
With `COc1cccc(OCc2cccc(F)c2)c1`, the inhibition at 0.25 h, 100 µM in [1] was 19%. In addition, the IC50 in [2] was determined as 12.3 µM. In addition, the Ratio IC50 in the data set listed under Homo sapiens is above 8.1.
On the same counts, the results for `COc1cccc(OCc2ccc(Br)cc2)c1` are 25%, 8.63 µM and above 11.6.
On the same counts, the results for `Fc1cccc(COc2cccc(Br)c2)c1` are 37%, 1.06 µM and above 94.3.
On the same counts, the results for `Cc1cccc(COc2cccc(Br)c2)c1` are 43%, 1.98 µM and above 50.5.
Take `Cc1cccc(COc2cccc(C=O)c2)c1`: the IC50 in [3] turned out to be 51.6 µM; in [2], 2.91 µM. In the data set listed under Homo sapiens, the Ratio IC50 turned out to be 17.7.
On the same counts, the results for `Cc1ccc(COc2cccc(C=O)c2)cc1` are 64.8 µM, 2.53 µM and 25.6.

Source of the values: ChEMBL document CHEMBL4138066, “Synthesis and evaluation of small molecules bearing a benzyloxy substituent as novel and potent monoamine oxidase inhibitors” (Medchemcomm, 2017).
